# Measured values from ChEMBL document CHEMBL3414427, “Structure-activity relationships of 3-O-β-chacotriosyl ursolic acid derivatives as novel H5N1 entry inhibitors” (Eur J Med Chem, 2015).
# Activity calls are given as the source filed them. The rule behind the calls is not given here.
# Key:
# cells = format: functional, cell-based, Influenza A virus (A/Thailand/Kan353/2004(H5N1)); settings: Influenza A virus, MDCK, 48 h
# [1] = Cytotoxicity against MDCK cells; format: cell-based, Canis lupus familiaris; settings: dog
# Procedure, shortened: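 MDCK cells (ATCC) grown in DMEM containing glutamine, supplemented with 10% fetal calf serum. CC50 is the mean of three independent assays.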
# [2] = system: Vesicular stomatitis virus; test: Antiviral activity against VSV-G enveloped pseudovirus; format: functional, organism-based
# Procedure, shortened: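 VSV-G pseudotyped particles (negative control), incubated with compound instead of H5N1 pseudovirus. MDCK cells (ATCC; DMEM with glutamine plus 10% FCS), seeded at 10⁴/well and grown overnight, then infected and incubated a further 48 h. Cells were PBS-washed and lysed, and luciferase activity was read by luminometer after adding substrate.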
# [3] = target: Neuraminidase (Influenza A virus) (UniProt A5Z252); test: Inhibition of Influenza A virus (H5N1) neuraminidase N1 at 20 microg/ml after 30 mins by fluorescence based assay
# Procedure, shortened: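 Fluorescence-based kit assay with purified N1-type neuraminidase in detection buffer. Test compound was added, then neuraminidase substrate. Incubated at 37 °C for 30 min; fluorescence read at excitation 340 nm and emission 535 nm.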
Structure (SMILES),IC50 (cells) [µM],CC50 [1] [µM],inhibition [2],inhibition [3]
C[C@H]1[C@H](C)CC[C@]2(C(=O)OC3CCCC3)CC[C@]3(C)C(=CC[C@@H]4[C@@]5(C)CC[C@H](O[C@@H]6O[C@H](CO)[C@@H](O[C@@H]7O[C@@H](C)[C@H](O)[C@@H](O)[C@H]7O)[C@H](O)[C@H]6O[C@@H]6O[C@@H](C)[C@H](O)[C@@H](O)[C@H]6O)C(C)(C)[C@@H]5CC[C@]43C)[C@H]12,4.91,24.2,–,–
CCOC(=O)[C@]12CC[C@@H](C)[C@H](C)[C@H]1C1=CC[C@@H]3[C@@]4(C)CC[C@H](O[C@@H]5O[C@H](CO)[C@@H](O[C@@H]6O[C@@H](C)[C@H](O)[C@@H](O)[C@H]6O)[C@H](O)[C@H]5O[C@@H]5O[C@@H](C)[C@H](O)[C@@H](O)[C@H]5O)C(C)(C)[C@@H]4CC[C@@]3(C)[C@]1(C)CC2,1.16,19.1,–,–
COC(=O)[C@@]1(C)CC[C@]2(C)CC[C@]3(C)C(=CC(=O)[C@@H]4[C@@]5(C)CC[C@H](O[C@@H]6O[C@H](CO)[C@@H](O[C@@H]7O[C@@H](C)[C@H](O)[C@@H](O)[C@H]7O)[C@H](O)[C@H]6O[C@@H]6O[C@@H](C)[C@H](O)[C@@H](O)[C@H]6O)C(C)(C)[C@@H]5CC[C@]43C)[C@@H]2C1,4.93,17.1,–,–
CCN(CC)C(=O)[C@]12CC[C@@H](C)[C@H](C)[C@H]1C1=CC[C@@H]3[C@@]4(C)CC[C@H](O[C@@H]5O[C@H](CO)[C@@H](O[C@@H]6O[C@@H](C)[C@H](O)[C@@H](O)[C@H]6O)[C@H](O)[C@H]5O[C@@H]5O[C@@H](C)[C@H](O)[C@@H](O)[C@H]5O)C(C)(C)[C@@H]4CC[C@@]3(C)[C@]1(C)CC2,1.41,47,–,–
COC(=O)[C@]12CC[C@@H](C)[C@H](C)[C@H]1C1=CC(=O)[C@@H]3[C@@]4(C)CC[C@H](O[C@@H]5O[C@H](CO)[C@@H](O[C@@H]6O[C@@H](C)[C@H](O)[C@@H](O)[C@H]6O)[C@H](O)[C@H]5O[C@@H]5O[C@@H](C)[C@H](O)[C@@H](O)[C@H]5O)C(C)(C)[C@@H]4CC[C@@]3(C)[C@]1(C)CC2,5.68,38.4,–,–
COC(=O)[C@]12CCC(C)(C)C[C@H]1C1=CC[C@@H]3[C@@]4(C)CC[C@H](O[C@@H]5O[C@H](CO)[C@@H](O[C@@H]6O[C@@H](C)[C@H](O)[C@@H](O)[C@H]6O)[C@H](O)[C@H]5O[C@@H]5O[C@@H](C)[C@H](O)[C@@H](O)[C@H]5O)C(C)(C)[C@@H]4CC[C@@]3(C)[C@]1(C)CC2,3.74,16.9,–,–
COC(=O)[C@]12CC[C@@H](C)[C@H](C)[C@H]1C1=CC[C@@H]3[C@@]4(C)CC[C@@H](O[C@@H]5O[C@H](CO)[C@@H](O[C@@H]6O[C@@H](C)[C@H](O)[C@@H](O)[C@H]6O)[C@H](O)[C@H]5O[C@@H]5O[C@@H](C)[C@H](O)[C@@H](O)[C@H]5O)C(C)(C)[C@@H]4CC[C@@]3(C)[C@]1(C)CC2,1.33,> 200,inactive,inactive
C=C(C)[C@@H]1CC[C@]2(C(=O)OC)CC[C@]3(C)[C@H](CC[C@@H]4[C@@]5(C)CC[C@H](O[C@@H]6O[C@H](CO)[C@@H](O[C@@H]7O[C@@H](C)[C@H](O)[C@@H](O)[C@H]7O)[C@H](O)[C@H]6O[C@@H]6O[C@@H](C)[C@H](O)[C@@H](O)[C@H]6O)C(C)(C)[C@@H]5CC[C@]43C)[C@H]12,2.08,33.9,–,–
CNC(=O)[C@]12CC[C@@H](C)[C@H](C)[C@H]1C1=CC[C@@H]3[C@@]4(C)CC[C@H](O[C@@H]5O[C@H](CO)[C@@H](O[C@@H]6O[C@@H](C)[C@H](O)[C@@H](O)[C@H]6O)[C@H](O)[C@H]5O[C@@H]5O[C@@H](C)[C@H](O)[C@@H](O)[C@H]5O)C(C)(C)[C@@H]4CC[C@@]3(C)[C@]1(C)CC2,22.5,> 200,–,–
C[C@H]1[C@H](C)CC[C@]2(C(=O)N(C)C)CC[C@]3(C)C(=CC[C@@H]4[C@@]5(C)CC[C@H](O[C@@H]6O[C@H](CO)[C@@H](O[C@@H]7O[C@@H](C)[C@H](O)[C@@H](O)[C@H]7O)[C@H](O)[C@H]6O[C@@H]6O[C@@H](C)[C@H](O)[C@@H](O)[C@H]6O)C(C)(C)[C@@H]5CC[C@]43C)[C@H]12,0.98,48.6,inactive,inactive
C=CCOC(=O)[C@]12CC[C@@H](C)[C@H](C)[C@H]1C1=CC[C@@H]3[C@@]4(C)CC[C@H](O[C@@H]5O[C@H](CO)[C@@H](O[C@@H]6O[C@@H](C)[C@H](O)[C@@H](O)[C@H]6O)[C@H](O)[C@H]5O[C@@H]5O[C@@H](C)[C@H](O)[C@@H](O)[C@H]5O)C(C)(C)[C@@H]4CC[C@@]3(C)[C@]1(C)CC2,34,21.8,–,–
C[C@H]1[C@H](C)CC[C@]2(C(=O)O)CC[C@]3(C)C(=CC[C@@H]4[C@@]5(C)CC[C@H](O[C@@H]6O[C@H](CO)[C@@H](O[C@@H]7O[C@@H](C)[C@H](O)[C@@H](O)[C@H]7O)[C@H](O)[C@H]6O[C@@H]6O[C@@H](C)[C@H](O)[C@@H](O)[C@H]6O)C(C)(C)[C@@H]5CC[C@]43C)[C@H]12,10.1,26.2,–,–
O=C(NCCN1CCCCC1)c1cc(F)cc(C(F)(F)F)c1,4.45,1480,–,–
CCCCCOC(=O)[C@]12CC[C@@H](C)[C@H](C)[C@H]1C1=CC[C@@H]3[C@@]4(C)CC[C@H](O[C@@H]5O[C@H](CO)[C@@H](O[C@@H]6O[C@@H](C)[C@H](O)[C@@H](O)[C@H]6O)[C@H](O)[C@H]5O[C@@H]5O[C@@H](C)[C@H](O)[C@@H](O)[C@H]5O)C(C)(C)[C@@H]4CC[C@@]3(C)[C@]1(C)CC2,3.72,20.1,–,–
COC(=O)[C@]12CC[C@@H](C)[C@H](C)[C@H]1C1=CC[C@@H]3[C@@]4(C)CC[C@H](O[C@@H]5O[C@H](CO)[C@@H](O[C@@H]6O[C@@H](C)[C@H](O)[C@@H](O)[C@H]6O)[C@H](O)[C@H]5O[C@@H]5O[C@@H](C)[C@H](O)[C@@H](O)[C@H]5O)C(C)(C)[C@@H]4CC[C@@]3(C)[C@]1(C)CC2,1.02,13,inactive,inactive
CCCOC(=O)[C@]12CC[C@@H](C)[C@H](C)[C@H]1C1=CC[C@@H]3[C@@]4(C)CC[C@H](O[C@@H]5O[C@H](CO)[C@@H](O[C@@H]6O[C@@H](C)[C@H](O)[C@@H](O)[C@H]6O)[C@H](O)[C@H]5O[C@@H]5O[C@@H](C)[C@H](O)[C@@H](O)[C@H]5O)C(C)(C)[C@@H]4CC[C@@]3(C)[C@]1(C)CC2,2.3,19.2,–,–
